Test [1] relates to Schistosoma mansoni. Description: Inhibition of recombinant Schistosoma mansoni SmCB1 expressed in Pichia pastoris at 5 uM using Z-FR-AMC as substrate and measured at 23 sec interval for 30 mins without preincubation by fluorimetric analysis relative to control. Summed up:
(§1)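 SmCB1 (recombinant, 8 nM) in 0.1 M sodium acetate pH 5.5 with 0.01% Triton X-100 and 4 mM β-mercaptoethanol. Compound at 5 µM, either not pre-incubated or pre-incubated 10 min with enzyme. Z-FR-AMC 20 µM, fluorescence 340/440 nm every 23 s for 30 min. Inhibition is versus DMSO, with E-64 control; each condition in duplicate.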

Test [2] has as its system Schistosoma mansoni. Description: Inhibition of recombinant Schistosoma mansoni SmCB1 expressed in Pichia pastoris at 5 uM using Z-FR-AMC as substrate preincubated for 10 mins followed by substrate addition and measured at 23 sec interval for 30 mins by fluorimetric analysis relative to control. The gist of the method:
as §1

Test [3] addresses Rhodesain (Trypanosoma brucei rhodesiense) (UniProt Q95PM0). Description: Inhibition of recombinant Trypanosoma brucei rhodesain expressed in Pichia pastoris at 5 uM using Z-FR-AMC as substrate preincubated for 10 mins followed by substrate addition and measured at 12 sec interval for 5 mins by fluorimetric analysis relative to control. Particulars: time 15.0 min. The gist of the method:
(§2)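 Recombinant rhodesain or cruzain (1 nM) in 0.1 M sodium acetate pH 5.5, 0.01% Triton X-100, 1 mM β-mercaptoethanol. Compound at a single concentration, either without or after 10 min enzyme pre-incubation. Inhibition is relative to DMSO, with E-64 as positive control. Done in duplicate (primary screen) or triplicate.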

For test [4] the target is unchanged. Description: Inhibition of recombinant Trypanosoma brucei rhodesain expressed in Pichia pastoris at 10 uM using Z-FR-AMC as substrate and measured at 12 sec interval for 5 mins without preincubation by fluorimetric analysis relative to control. Summed up: (§3)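 Recombinant rhodesain or cruzain (1 nM) in 0.1 M sodium acetate pH 5.5, 0.01% Triton X-100, 1 mM β-mercaptoethanol. Compound at a single concentration, either without or after 10 min enzyme pre-incubation. Z-FR-AMC 2.5 µM, read at 340/440 nm every 12 s for 5 min. Inhibition is relative to DMSO, with E-64 as positive control. Done in duplicate (primary screen) or triplicate.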

The target of test [5] is Cruzipain (Trypanosoma cruzi) (UniProt P25779). Nature of the test: Inhibition of recombinant Trypanosoma cruzi cruzain at 10 uM using Z-FR-AMC as substrate and measured at 12 sec interval for 5 mins without preincubation by fluorimetric analysis relative to control. The gist of the method:
as §3

Test [6] has the same target. Nature of the test: Inhibition of recombinant Trypanosoma cruzi cruzain at 5 uM using Z-FR-AMC as substrate preincubated for 10 mins followed by substrate addition and measured at 12 sec interval for 5 mins by fluorimetric analysis relative to control. Particulars: time 15.0 min. The gist of the method: as §2
In test [7] the target is Rhodesain (Trypanosoma brucei rhodesiense) (UniProt Q95PM0). Nature of the test: Inhibition of recombinant Trypanosoma brucei rhodesain expressed in Pichia pastoris at 10 uM using Z-FR-AMC as substrate preincubated for 10 mins followed by substrate addition and measured at 12 sec interval for 5 mins by fluorimetric analysis relative to control. Particulars: time 15.0 min. The gist of the method:
as §3

The target in test [8] is Cruzipain (Trypanosoma cruzi) (UniProt P25779). Description: Inhibition of recombinant Trypanosoma cruzi cruzain at 10 uM using Z-FR-AMC as substrate preincubated for 10 mins followed by substrate addition and measured at 12 sec interval for 5 mins by fluorimetric analysis relative to control. Particulars: time 15.0 min. Summed up: as §3
The target is the same in test [9]. Description: Inhibition of recombinant Trypanosoma cruzi cruzain at 5 uM using Z-FR-AMC as substrate and measured at 12 sec interval for 5 mins without preincubation by fluorimetric analysis relative to control. Summed up: as §2
For test [10], the target named is Rhodesain (Trypanosoma brucei rhodesiense) (UniProt Q95PM0). Nature of the test: Inhibition of recombinant Trypanosoma brucei rhodesain expressed in Pichia pastoris at 5 uM using Z-FR-AMC as substrate and measured at 12 sec interval for 5 mins without preincubation by fluorimetric analysis relative to control. Summed up: as §2
Test [11] deals with Cruzipain (Trypanosoma cruzi) (UniProt P25779). Description: Inhibition of recombinant Trypanosoma cruzi cruzain at 100 uM using Z-FR-AMC as substrate and measured at 12 sec interval for 5 mins without preincubation by fluorimetric analysis relative to control. The gist of the method: as §3
Test [12] deals with Rhodesain (Trypanosoma brucei rhodesiense) (UniProt Q95PM0). Description: Inhibition of recombinant Trypanosoma brucei rhodesain expressed in Pichia pastoris at 100 uM using Z-FR-AMC as substrate and measured at 12 sec interval for 5 mins without preincubation by fluorimetric analysis relative to control. Summed up: (§4)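 Run with no pre-incubation or with 10 min enzyme-compound pre-incubation. Fluorescence read at 340/440 nm. Concentration was set by solubility under assay conditions. Inhibition is against DMSO, with E-64 as positive control; triplicate.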

Test [13] concerns the target Cruzipain (Trypanosoma cruzi) (UniProt P25779). Description: Inhibition of recombinant Trypanosoma cruzi cruzain at 100 uM using Z-FR-AMC as substrate preincubated for 10 mins followed by substrate addition and measured at 12 sec interval for 5 mins by fluorimetric analysis relative to control. The conditions noted are these: time 15.0 min. The gist of the method:
as §3

For test [14], the target named is Rhodesain (Trypanosoma brucei rhodesiense) (UniProt Q95PM0). Nature of the test: Inhibition of recombinant Trypanosoma brucei rhodesain expressed in Pichia pastoris at 100 uM using Z-FR-AMC as substrate preincubated for 10 mins followed by substrate addition and measured at 12 sec interval for 5 mins by fluorimetric analysis relative to control. Particulars: time 15.0 min. Summed up:
as §4

Test [15] concerns Trypanosoma brucei brucei. Nature of the test: Trypanocidal activity against Trypanosoma brucei brucei Squib 427 assessed as reduction in parasite viability. In kind it is functional, organism-based.
Another test relates to Trypanosoma cruzi. Description: Trypanocidal activity against Trypanosoma cruzi Tulahuen C4 assessed as reduction in parasite viability. The format is functional, organism-based.
The test system of test [16] is Trypanosoma brucei rhodesiense. Description: Trypanocidal activity against Trypanosoma brucei rhodesiense STI B900 assessed as reduction in parasite viability. In kind it is functional, organism-based.

The term inhibition denotes the relative decrease from the control value, in per cent. What is called IC50 is the concentration at which inhibition is half-maximal.

Sequence of Cruzipain (Trypanosoma cruzi) (P25779 123-467 limits assumed): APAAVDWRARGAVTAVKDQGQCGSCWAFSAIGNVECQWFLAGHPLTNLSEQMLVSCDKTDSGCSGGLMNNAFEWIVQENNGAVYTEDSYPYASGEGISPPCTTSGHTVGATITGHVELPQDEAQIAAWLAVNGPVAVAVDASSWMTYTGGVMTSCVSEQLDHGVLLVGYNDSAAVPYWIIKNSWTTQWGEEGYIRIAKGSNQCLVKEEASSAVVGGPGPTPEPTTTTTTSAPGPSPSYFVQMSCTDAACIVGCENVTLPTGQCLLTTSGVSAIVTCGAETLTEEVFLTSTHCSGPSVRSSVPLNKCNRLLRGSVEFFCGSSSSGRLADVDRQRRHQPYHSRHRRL
Sequence of Rhodesain (Trypanosoma brucei rhodesiense) (Q95PM0 1-450): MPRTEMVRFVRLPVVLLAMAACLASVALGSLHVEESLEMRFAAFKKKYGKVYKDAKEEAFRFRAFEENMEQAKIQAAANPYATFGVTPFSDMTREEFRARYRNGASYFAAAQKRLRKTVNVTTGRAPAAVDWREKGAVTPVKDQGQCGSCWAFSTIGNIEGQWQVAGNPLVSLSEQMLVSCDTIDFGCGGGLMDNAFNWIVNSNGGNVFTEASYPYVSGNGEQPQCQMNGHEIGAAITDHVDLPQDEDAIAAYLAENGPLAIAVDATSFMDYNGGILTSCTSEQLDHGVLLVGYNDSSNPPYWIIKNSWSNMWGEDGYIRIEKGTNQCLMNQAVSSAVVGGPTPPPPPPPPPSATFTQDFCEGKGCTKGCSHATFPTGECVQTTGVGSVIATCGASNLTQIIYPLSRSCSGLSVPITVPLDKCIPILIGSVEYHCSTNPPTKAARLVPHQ

With `O=C1C2=C(Nc3ccccc3SC2c2ccccc2)c2ccccc21` (centres undefined), the inhibition in the test with Schistosoma mansoni [1] came to 36.8%; in the test with Schistosoma mansoni [2] it was 0.3%.
On to `CCOC(=O)c1c(C)n(-c2ccccc2)c2ccc(OC(=O)c3cc(OC)c(OC)c(OC)c3)cc12`, for which the inhibition was found to be 74.4% in [3]; 4% in test [4]; 10% in test [5]; 51.7% in [6]; 14% in [7]; 19% in test [8]. Further, the results for the inhibition in test [9] and in test [10] were 36.8% and 38.5%, respectively.
On to `CC(C)(C)c1ccc(O)c(CNC2CCCCC2)c1`, for which the inhibition in the test with Schistosoma mansoni [1] amounted to 4.1%; with Schistosoma mansoni [2] it was 48%.
On to `COc1ccc(Br)cc1C1Nc2ccc3ccccc3c2C2=C1C(=O)CC(c1ccccc1)C2` (centres undefined), for which the inhibition was 72.7% in test [3]; 48.3% with Schistosoma mansoni [1]; 37.3% in test [6]; 50% in the test with Schistosoma mansoni [2]; 7% in test [9]; 27.6% in test [10].
In the case of `Cc1cc(NC(=O)c2cccc(C(F)(F)F)c2)n(-c2nc(-c3ccc4c(c3)OCO4)cs2)n1`, the inhibition was found to be 69.4% in test [3]; 0% in the test on Schistosoma mansoni [1]; 42% in test [6]; 47.3% in the test with Schistosoma mansoni [2]; 18.4% in test [9]; 41% in test [10].
Take `FC(F)(F)c1cccc(CNC2CCN(CCc3ccccc3)CC2)c1`: the inhibition was determined as 70.8% in test [3]; 7% in [11]; 1% in test [4]; 12% in test [12]; 22% in test [13]; 0% in test [5]. For the same molecule, the inhibition came out at 65.1% in [6]; 8% in test [7]; 14% in [14]; 6% in [8]; 23.1% in [9]; 20.3% in test [10].
As to `Cc1cc(NC(=O)C2c3ccccc3C(=O)N(CC(C)C)C2c2cccs2)no1` (centres undefined), the values for the inhibition in the test with Schistosoma mansoni [1] and with Schistosoma mansoni [2] were 44.9% and 0%, respectively.
`Cc1cc(Nc2ccc(C)c(Cl)c2)n2nc(C(F)(F)F)nc2n1`: the inhibition came out at 57.8% in [3]; 25% in [11]; 5% in test [4]; 16% in test [12]; 16% in test [13]; 2% in [5]. Moreover, the inhibition in [6] amounted to 47.2%; in test [7], 1%; in test [14] it was 15%; in test [8] it was 4%; in test [9] it was 23.9%; in [10], 27.7%. Also, in test [15], the IC50 turned out to be 32 µM.
Regarding `CCOc1cc(Cl)c(C(C)NC(=O)c2cccc(OC)c2)cc1OCC` (centres undefined), the values for the inhibition in the test with Schistosoma mansoni [1] and in the test with Schistosoma mansoni [2] were 36.3% and 9.5%, respectively.
Consider `Cc1ccc(CSCc2ccc(C(=O)NC3CC3)o2)cc1`, for which the results for the inhibition in the test on Schistosoma mansoni [1] and in the test on Schistosoma mansoni [2] were 4.7% and 50%, respectively.
Consider `O=C(NC1CCN(Cc2ccccc2)CC1)c1cc(C(=O)NC2CCN(Cc3ccccc3)CC2)cc(C(=O)NC2CCN(Cc3ccccc3)CC2)c1`, for which the inhibition is 49.2% in test [3], 60.5% in test [6], 41% in test [9] and 45.4% in test [10].
With `COc1cc(C(=O)ON=C(N)Cc2cccc3ccccc23)cc(OC)c1OC`, the inhibition in [3] is 46.8%; in [6], 51.1%; in test [9] it was 14%; in test [10], 0%.
Turning to `COc1ccc(C(=O)NC(c2ccccc2Cl)c2cc(Cl)c3cccnc3c2O)cc1` (centres undefined), the inhibition in test [3] is 49.4%; in [6] it was 100%; in test [9], 17.1%; in test [10], 29.4%.
As for `COc1ccc(-c2cc3c(nn2)-c2ccccc2C3=O)cc1`, the figures for the inhibition in the test with Schistosoma mansoni [1] and in the test with Schistosoma mansoni [2] were 13.6% and 38.5%, respectively.
For the molecule `CCCCCC(=O)N1c2ccccc2N=C2CC(c3ccc(OC)c(OC)c3)CC(O)=C2C1c1ccc(C(F)(F)F)cc1` (centres undefined), the inhibition in [3] was determined as 46.4%; in test [6] it was 50.7%; in test [9] it was 17%; in [10], 26.7%.
For `CC1(c2ccccc2)Nc2ccccc2-c2nc3ccccc3n21` (centres undefined), the inhibition in the test with Schistosoma mansoni [1] came out at 49.7%; in the test with Schistosoma mansoni [2], 5.2%.
On to `CCCOCc1cc(CN2CCN(c3cccc(Cl)c3)CC2)c(O)c2ncccc12`, for which the inhibition in test [3] was found to be 87.6%; in test [6], 75.3%; in test [9], 37.1%; in test [10] it was 36.4%.
On the same counts, the results for `COc1ccc(C2c3ccc4ccccc4c3Oc3ncn(CCCN(C)C)c(=N)c32)cc1` (centres undefined) are 77.8%, 73.2%, 55.6% and 60.9%.
Taken in the same sequence, the figures for `CCCCCCc1cc2cc(-c3csc(/C=C/c4ccccc4)n3)c(=O)oc2cc1O` were 51.2%, 38.3%, 8.9% and 28.6%.
Regarding `CCOc1cc(CNC(C)C(O)c2ccccc2)cc(Cl)c1OCC` (centres undefined), the inhibition in test [3] came out at 61.8%; in test [6], 46.8%; in [9], 21.7%; in test [10], 32.9%.
`COc1ccc2sc(N(Cc3cccnc3)C(=O)c3ccc(C#N)cc3)nc2c1`: the inhibition came out at 76.9% in [3]; 10% in test [4]; 9% in test [5]; 72.3% in test [6]; 21% in test [7]; 7% in test [8]. Moreover, the inhibition stood at 53% in test [9] and 50.7% in test [10]. In [15], the IC50 turned out to be 32 µM.
In the case of `Cc1ccc(CN2CCC(C(=O)Nc3ccc(-c4cc5ccccc5[nH]4)cc3)CC2)o1`, the inhibition in the test with Schistosoma mansoni [1] was found to be 9%; in the test with Schistosoma mansoni [2], 73%.
As for `O=C(Nc1cccc(-c2nc3ccccc3[nH]2)c1)c1cccc(NC(=O)c2ccco2)c1`, the inhibition in test [3] was 53.9%; in test [6] it was 94.7%; in test [9] it was 96.7%; in test [10], 40.1%.
As to `CCCc1c(CC)c(=N)c2ccccc2n1C`, the inhibition is 59.5% in test [3], 54.8% in test [6], 21.5% in test [9] and 29.4% in test [10].
`CC(C)(C)c1ccc2c(c1)CN(Cc1ccc(Cl)cc1)CO2`: the inhibition in test [3] amounted to 61.3%; in [6] it was 51.5%; in test [9], 52.3%; in test [10], 28.8%.
`CC(=O)c1ccc(NC(=O)CSc2nc(-c3ccccc3Cl)ns2)cc1`: the IC50 (in the test on Trypanosoma cruzi; in test [15]; in test [16]) was 32 µM throughout. Also, the inhibition in test [3] was found to be 67.5%; in [4], 10%; in [5], 10%; in test [6], 76.6%; in test [7], 43%; in [8], 23%. For the same molecule, the inhibition in test [9] is 55.2%; in [10], 39.9%.
With `COCCN(C(=O)Cc1cccs1)C(C(=O)NCc1ccc(OC)cc1)c1ccc(C(C)C)cc1` (centres undefined), the inhibition is 86.7% in [3], 67.5% in [6], 40.6% in test [9] and 38.5% in [10].

Source of the values: ChEMBL document CHEMBL4665666, “Discovery and characterization of trypanocidal cysteine protease inhibitors from the 'malaria box'” (Eur J Med Chem, 2019).
